Source: ChEMBL document CHEMBL4265973, “Broad-spectrum antibacterial amphiphilic aminoglycosides: A new focus on the structure of the lipophilic groups extends the series of active dialkyl neamines” (Eur J Med Chem, 2018)
≈ marks a conversion by molar mass, not a printed value.

Columns and labels:
Staphylococcus aureus [1] = experiment: Antibacterial activity against Staphylococcus aureus ATCC 25923 by microdilution assay; format: functional
In short: (§1)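 Broth microdilution MIC per CLSI recommendations, fresh culture in cation-adjusted Mueller-Hinton broth, starting inoculum 10^6 cells.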

Staphylococcus aureus [2] = experiment: Antibacterial activity against Staphylococcus aureus SA-1 expressing NorA pump by microdilution assay
Staphylococcus aureus [3] = experiment: Antibacterial activity against methicillin-resistant Staphylococcus aureus ATCC 33592 by microdilution assay; format: functional; in short: as §1
Pseudomonas aeruginosa [4] = experiment: Antibacterial activity against Pseudomonas aeruginosa ATCC 27853 by microdilution assay; format: functional
In short: (§2)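 Broth microdilution per CLSI recommendations, using a fresh culture in cation-adjusted Mueller-Hinton broth (CA-MHB) and a starting inoculum of 10^6 cells; the MIC is the value read.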

Pseudomonas aeruginosa [5] = experiment: Antibacterial activity against Pseudomonas aeruginosa FO3 harboring AAC6'-2A by microdilution assay; format: functional; in short: as §1
Pseudomonas aeruginosa [6] = experiment: Antibacterial activity against Pseudomonas aeruginosa PA22 harboring surexp MexXY by microdilution assay; format: functional; in short: as §1
Pseudomonas aeruginosa [7] = experiment: Antibacterial activity against Pseudomonas aeruginosa PA406 harboring triABC deletion mutant by microdilution assay; format: functional; in short: as §1
Acinetobacter lwoffii [8] = experiment: Antibacterial activity against Acinetobacter lwoffii ATCC 17925 by microdilution assay; format: functional; in short: as §2
Acinetobacter lwoffii [9] = experiment: Antibacterial activity against Acinetobacter lwoffii AI.88-483 harboring APH3'-6A by microdilution assay; format: functional; in short: as §1
Escherichia coli [10] = experiment: Antibacterial activity against Escherichia coli PAZ505H8101 harboring AAC6'-1B by microdilution assay; format: functional; in short: as §1
Escherichia coli [11] = experiment: Antibacterial activity against Escherichia coli L8058.1 harboring ANT2'-1A by microdilution assay; format: functional; in short: as §1
Klebsiella pneumoniae = experiment: Antibacterial activity against Klebsiella pneumoniae 700603 by microdilution assay; format: functional; in short: as §2
[12] = Cytotoxicity against mouse J774 cells assessed as cell viability at 10 uM after 24 hrs by MTT assay relative to control; format: cell-based; details: J774 cells, read-out: Activity
In short: (§3)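 Murine J774 macrophages are exposed for 24 h to compound at 10 or 30 µM, then given 0.2 mg/mL MTT for 1 h. The reaction is stopped with DMSO and OD read at 570 nm; viability is metabolic activity as % of control. The number of independent experiments is given per value.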

[13] = Cytotoxicity against mouse J774 cells assessed as cell viability at 30 uM after 24 hrs by MTT assay relative to control; format: cell-based; details: J774 cells, read-out: Activity; in short: as §3
Escherichia coli [14] = experiment: microbe, parasite or virus in culture; details: ATCC 25922

Compound | MIC (Staphylococcus aureus [1]) [µg/mL] | MIC (Staphylococcus aureus [2]) [µg/mL] | MIC (Staphylococcus aureus [3]) [µg/mL] | MIC (Pseudomonas aeruginosa [4]) [µg/mL] | MIC (Pseudomonas aeruginosa [5]) [µg/mL] | MIC (Pseudomonas aeruginosa [6]) [µg/mL] | MIC (Pseudomonas aeruginosa [7]) [µg/mL] | MIC (Acinetobacter lwoffii [8]) [µg/mL] | MIC (Acinetobacter lwoffii [9]) [µg/mL] | MIC (Escherichia coli [10]) [µg/mL] | MIC (Escherichia coli [11]) [µg/mL] | MIC (Klebsiella pneumoniae) [µg/mL] | viability at 24 h, 10 µM [12] [%] | viability at 24 h, 30 µM [13] [%] | MIC (Escherichia coli [14]) [µg/mL]
CCCCCCCCCCO[C@@H]1[C@@H](N)[C@@H](O[C@H]2[C@H](O)[C@@H](OCCCCCCCCCC)[C@H](N)C[C@@H]2N)O[C@H](CN)[C@H]1O | 1 (≈ 1.66 µM) | 1 (≈ 1.66 µM) | 1 to 2 (≈ 1.66 to 3.32 µM) | 4 (≈ 6.63 µM) | 4 (≈ 6.63 µM) | 4 (≈ 6.63 µM) | 8 (≈ 13.3 µM) | 2 (≈ 3.32 µM) | 64 (≈ 106 µM) | 8 (≈ 13.3 µM) | 128 (≈ 212 µM) | 16 (≈ 26.5 µM) | 85.5 | 14.5 | 2 (≈ 3.32 µM)
CCCCCCCCO[C@@H]1[C@@H](N)[C@@H](O[C@H]2[C@H](O)[C@@H](OCCCCCCCC)[C@H](N)C[C@@H]2N)O[C@H](CN)[C@H]1O | 1 (≈ 1.83 µM) | 1 (≈ 1.83 µM) | 2 (≈ 3.66 µM) | 2 (≈ 3.66 µM) | 8 (≈ 14.6 µM) | 8 (≈ 14.6 µM) | 2 (≈ 3.66 µM) | 2 to 4 (≈ 3.66 to 7.32 µM) | 128 (≈ 234 µM) | 2 to 4 (≈ 3.66 to 7.32 µM) | 4 (≈ 7.32 µM) | 8 (≈ 14.6 µM) | 91.3 | 65.1 | 4 (≈ 7.32 µM)
CCCCCCCO[C@@H]1[C@@H](O)[C@H](O[C@H]2O[C@H](CN)[C@@H](O)[C@H](O)[C@H]2N)[C@@H](N)C[C@H]1N | > 128 | > 128 | > 128 | > 128 | > 128 | > 128 | > 128 | 64 (≈ 152 µM) | > 128 | > 128 | > 128 | > 128 | 84.3 | 71.3 | > 128
CCCCCCCO[C@@H]1[C@@H](N)[C@@H](O[C@H]2[C@H](O)[C@@H](OCCCCCCC)[C@H](N)C[C@@H]2N)O[C@H](CN)[C@H]1O | 8 (≈ 15.4 µM) | 8 (≈ 15.4 µM) | 8 (≈ 15.4 µM) | 32 (≈ 61.7 µM) | 8 (≈ 15.4 µM) | 16 (≈ 30.8 µM) | 4 (≈ 7.71 µM) | 32 (≈ 61.7 µM) | > 128 | 16 (≈ 30.8 µM) | 32 (≈ 61.7 µM) | 64 (≈ 123 µM) | 96.3 | 79.9 | 32 (≈ 61.7 µM)
NCC[C@H](O)C(=O)N[C@@H]1C[C@H](N)[C@@H](O[C@H]2O[C@H](CN)[C@@H](O)[C@H](O)[C@H]2O)[C@H](O)[C@H]1O[C@H]1O[C@H](CO)[C@@H](O)[C@H](N)[C@H]1O [AMIKACIN] | 4 (≈ 6.83 µM) | 2 (≈ 3.42 µM) | 8 to 16 (≈ 13.7 to 27.3 µM) | 2 to 4 (≈ 3.42 to 6.83 µM) | 8 (≈ 13.7 µM) | 8 (≈ 13.7 µM) | 1 (≈ 1.71 µM) | < 0.25 | 128 (≈ 219 µM) | 64 (≈ 109 µM) | 8 (≈ 13.7 µM) | 1 (≈ 1.71 µM) | – | – | 4 (≈ 6.83 µM)
CCCCCCCCCCCO[C@@H]1[C@@H](N)[C@@H](O[C@H]2[C@H](O)[C@@H](OCCCCCCCCCCC)[C@H](N)C[C@@H]2N)O[C@H](CN)[C@H]1O | 8 (≈ 12.7 µM) | 8 (≈ 12.7 µM) | 64 (≈ 101 µM) | 16 (≈ 25.4 µM) | 16 (≈ 25.4 µM) | 16 (≈ 25.4 µM) | 16 (≈ 25.4 µM) | 32 (≈ 50.7 µM) | 32 (≈ 50.7 µM) | 16 (≈ 25.4 µM) | 16 (≈ 25.4 µM) | 32 (≈ 50.7 µM) | 81.7 | 14.1 | 4 (≈ 6.34 µM)
CCCCCCCCCCCO[C@@H]1[C@@H](O)[C@H](O[C@H]2O[C@H](CN)[C@@H](O)[C@H](OCCCCCCC)[C@H]2N)[C@@H](N)C[C@H]1N | 1 (≈ 1.74 µM) | 1 (≈ 1.74 µM) | 1 (≈ 1.74 µM) | 2 (≈ 3.48 µM) | 4 (≈ 6.96 µM) | 4 (≈ 6.96 µM) | 2 (≈ 3.48 µM) | 2 (≈ 3.48 µM) | > 128 | 4 (≈ 6.96 µM) | 4 (≈ 6.96 µM) | 8 (≈ 13.9 µM) | 82.9 | 38.8 | 16 (≈ 27.8 µM)
NC[C@H]1O[C@H](O[C@H]2[C@H](O)[C@@H](O)[C@H](N)C[C@@H]2N)[C@H](N)[C@@H](O)[C@@H]1O [NEAMINE] | 16 to 32 (≈ 49.6 to 99.3 µM) | 8 (≈ 24.8 µM) | > 128 | > 128 | > 128 | > 128 | 64 (≈ 199 µM) | 0.5 (≈ 1.55 µM) | > 128 | > 128 | 32 (≈ 99.3 µM) | 32 (≈ 99.3 µM) | – | – | 32 (≈ 99.3 µM)
NC[C@H]1O[C@H](O[C@H]2[C@H](O)[C@@H](O[C@H]3O[C@H](CO)[C@@H](O)[C@H](N)[C@H]3O)[C@H](N)C[C@@H]2N)[C@H](N)C[C@@H]1O [TOBRAMYCIN] | 0.25 to 0.5 (≈ 0.535 to 1.07 µM) | 0.5 (≈ 1.07 µM) | 64 (≈ 137 µM) | < 0.25 | 128 (≈ 274 µM) | 0.5 (≈ 1.07 µM) | < 0.25 | < 0.25 | 0.5 to 1 (≈ 1.07 to 2.14 µM) | 32 (≈ 68.4 µM) | 64 (≈ 137 µM) | 4 to 8 (≈ 8.56 to 17.1 µM) | – | – | 1 (≈ 2.14 µM)
